{"source": "ChEMBL document CHEMBL3865797", "about": "“Design, synthesis and biological evaluation of berberine-benzimidazole hybrids as new type of potentially DNA-targeting antimicrobial agents” (Eur J Med Chem, 2016)", "key": {"[1]": {"experiment": "Antifungal activity against Candida utilis measured after 24 hrs by two-fold serial dilution method", "assay_type": "functional", "conditions": "Cyberlindnera jadinii", "outline": "(§1)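 MIC by two-fold serial broth microdilution in 96-well plates, following NCCLS recommendations. Chloromycin, norfloxacin and fluconazole serve as reference drugs. The MIC is read as the lowest concentration that inhibits growth, in µg/mL.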"}, "[2]": {"system": "Proteus vulgaris", "experiment": "Antibacterial activity against Bacillus proteus ATCC 13315 measured after 24 hrs by two-fold serial dilution method", "assay_type": "functional", "conditions": "ATCC 13315, 24 h", "outline": "as §1"}, "[3]": {"system": "Escherichia coli", "experiment": "Induction of Escherichia coli supercoiled pET-28a DNA cleavage measured at 0.1 mM after 5 hrs by agarose gel electrophoresis method"}, "[4]": {"system": "Salmonella typhi", "experiment": "Antibacterial activity against Salmonella typhi measured after 24 hrs by two-fold serial dilution method", "assay_type": "functional, Salmonella enterica subsp. enterica serovar Typhi", "conditions": "Salmonella enterica", "outline": "(§2)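 Two-fold serial dilution in 96-well microtest plates following NCCLS guidance (micro broth dilution). Chloromycin and norfloxacin serve as positive controls. MIC is reported in µg/mL.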"}, "[5]": {"organism": "Bos taurus", "experiment": "Binding affinity to calf thymus DNA by UV-vis spectroscopy"}, "[6]": {"system": "Escherichia coli", "experiment": "Induction of membrane permeabilization in Escherichia coli DH52 at 12 times MIC by propidium iodide staining-based fluorescence analysis", "assay_type": "functional", "outline": "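Propidium iodide uptake measured by fluorescence in E. coli DH52 exposed to agent at 12 × MIC. The dye enters bacteria with compromised membranes and fluoresces on binding DNA.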"}, "[7]": {"experiment": "Antifungal activity against Saccharomyces cerevisiae measured after 24 hrs by two-fold serial dilution method", "assay_type": "functional", "outline": "as §1"}, "[8]": {"system": "Aspergillus flavus", "experiment": "Antifungal activity against Aspergillus flavus measured after 24 hrs by two-fold serial dilution method", "assay_type": "functional", "outline": "as §1"}, "[9]": {"system": "Pseudomonas aeruginosa", "experiment": "Antibacterial activity against Pseudomonas aeruginosa measured after 24 hrs by two-fold serial dilution method", "assay_type": "functional", "outline": "as §1"}, "[10]": {"organism": "Bos taurus", "experiment": "Binding affinity to calf thymus DNA assessed as hypochromic effect by UV-vis spectroscopy"}, "[11]": {"system": "Staphylococcus aureus", "experiment": "Antibacterial activity against methicillin-resistant Staphylococcus aureus N315 measured after 24 hrs by two-fold serial dilution method", "assay_type": "functional", "conditions": "N315, 24 h", "outline": "as §2"}, "[12]": {"organism": "Bos taurus", "experiment": "Binding affinity to calf thymus DNA assessed as increase in maximum absorption peak at 260 nm by UV-vis spectroscopy", "outline": "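Absorption spectra of DNA recorded at pH 7.4 and 298 K with increasing concentrations of added agent. Absorbance at 260 nm of the complex is compared with the summed absorbance of free DNA and free agent.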"}, "[13]": {"system": "Micrococcus luteus", "experiment": "Antibacterial activity against Micrococcus luteus ATCC 4698 measured after 24 hrs by two-fold serial dilution method", "assay_type": "functional", "conditions": "NCTC 2665, 24 h", "outline": "as §1"}, "[14]": {"system": "Staphylococcus aureus", "experiment": "Induction of membrane permeabilization in methicillin-resistant Staphylococcus aureus N315 at 12 times MIC by propidium iodide staining-based fluorescence analysis", "assay_type": "functional", "outline": "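Cells are exposed to the agent at 12 × MIC, then stained with propidium iodide. The dye enters only cells with compromised membranes and fluoresces on binding DNA, so fluorescence serves as the permeabilization read-out.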"}, "[15]": {"organism": "Bos taurus", "experiment": "Binding affinity to calf thymus DNA assessed as DNA intercalation by neutral red dye based UV-vis spectroscopy"}, "[16]": {"system": "Staphylococcus aureus", "experiment": "Antibacterial activity against Staphylococcus aureus ATCC 25923 measured after 24 hrs by two-fold serial dilution method", "assay_type": "functional", "conditions": "ATCC 25923, 24 h", "outline": "as §1"}, "[17]": {"system": "Bacillus subtilis", "experiment": "Antibacterial activity against Bacillus subtilis measured after 24 hrs by two-fold serial dilution method", "assay_type": "functional", "outline": "as §1"}, "[18]": {"system": "Candida albicans", "experiment": "Antifungal activity against Candida albicans ATCC 76615 measured after 24 hrs by two-fold serial dilution method", "assay_type": "functional", "conditions": "ATCC 76615, 24 h", "outline": "as §1"}, "[19]": {"system": "Escherichia coli", "experiment": "Antibacterial activity against Escherichia coli JM109 measured after 24 hrs by two-fold serial dilution method", "assay_type": "functional", "conditions": "JM109, 24 h", "outline": "as §1"}}, "note": "Activity calls are given as the source filed them. No cut-off for these calls is given here."}
{"smiles": "CCCCCCCn1c(COc2c(OC)ccc3cc4[n+](cc23)CCc2cc3c(cc2-4)OCO3)nc2ccccc21.[Cl-]", "values": [{"measurement": "MIC80", "setting": "[1]", "value": 8, "unit": "µg/mL"}, {"measurement": "MIC", "setting": "[2]", "value": 512, "unit": "µg/mL"}, {"measurement": "Activity", "setting": "[3]", "value": "Dose-dependent effect"}, {"measurement": "MIC", "setting": "[4]", "value": 2, "unit": "µg/mL"}, {"measurement": "K", "setting": "[5]", "value": 4.12, "unit": "×10⁴ L/mol"}, {"measurement": "Activity", "setting": "[6]", "value": "Active"}, {"measurement": "MIC80", "setting": "[7]", "value": 512, "unit": "µg/mL"}, {"measurement": "MIC80", "setting": "[8]", "value": 32, "unit": "µg/mL"}, {"measurement": "MIC", "setting": "[9]", "value": 16, "unit": "µg/mL"}, {"measurement": "Activity", "setting": "[10]", "value": "Active"}, {"measurement": "MIC", "setting": "[11]", "value": 8, "unit": "µg/mL"}, {"measurement": "Activity", "setting": "[12]", "value": "Dose-dependent effect"}, {"measurement": "MIC", "setting": "[13]", "value": 64, "unit": "µg/mL"}, {"measurement": "Activity", "setting": "[14]", "value": "Active"}, {"measurement": "Activity", "setting": "[15]", "value": "Active"}, {"measurement": "MIC", "setting": "[16]", "value": 4, "unit": "µg/mL"}, {"measurement": "MIC", "setting": "[17]", "value": 32, "unit": "µg/mL"}, {"measurement": "MIC80", "setting": "[18]", "value": 4, "unit": "µg/mL"}, {"measurement": "MIC", "setting": "[19]", "value": 4, "unit": "µg/mL"}]}
